# MrgX1 PAM = human MrgX1 positive allosteric modulation, primary screen. Q96LB2. MrgX1-HEK293, Fluo-4 calcium flux, FDSS; stronger effect = higher value. B-score at 10 µM. actives 0.63% (n = 310,000). AID 588675;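 active = plate-corrected calcium response at least 3 library SD above typical, normal starting fluorescence, not activating the receptor alone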;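 note: compound read alongside a low EC10 to EC30 dose of BAM8-22 agonist; peak minus trough fluorescence over baseline measured at the second addition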
# Target sequence (Q96LB2 whole entry, looked up): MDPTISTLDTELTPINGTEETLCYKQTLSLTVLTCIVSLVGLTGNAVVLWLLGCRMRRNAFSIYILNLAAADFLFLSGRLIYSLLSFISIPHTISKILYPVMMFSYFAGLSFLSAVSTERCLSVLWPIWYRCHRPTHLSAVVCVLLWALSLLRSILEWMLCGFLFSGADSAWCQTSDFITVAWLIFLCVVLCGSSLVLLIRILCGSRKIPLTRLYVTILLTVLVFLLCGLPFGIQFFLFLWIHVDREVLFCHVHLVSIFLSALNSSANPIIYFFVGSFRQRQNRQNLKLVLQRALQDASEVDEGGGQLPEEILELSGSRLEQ
# MrgX1 agonist = human MrgX1 receptor agonism, primary screen. Q96LB2. MrgX1-HEK293 cells, Fluo-4 calcium fluorescence, agonist mode; stronger effect = higher value. B-score at 10 µM. actives 0.44% (n = 310,000). AID 588627;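 active = calcium response B-score plate-corrected fluorescence ratio at least 3 library SD, with starting fluorescence B-score inside 5 SD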
#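 Test system: HEK293 cells stably expressing human MrgX1 receptor; Input: fifteen thousand cells per well; Dosing: compound delivered in addition one of three; Schedule: overnight seeding, then 1 h dark dye loading; Technique: Fluo-4 NW calcium fluorescence; Measure: B-scored fluorescence response ratio; Controls: positive and negative controls per plate.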
# RGS4 act = RGS4 potentiation or activation; AID 463111; HEK293 M3R/inducible RGS4, carbachol calcium flux Fluo4; stronger effect = lower value; B-score at 10 µM; actives 0.92% (n = 310,000);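 active = B-score of the integrated calcium signal more than 4 SD below the library mean, with starting fluorescence not abnormally high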;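 note: negative B-score means reduced calcium response which marks RGS4 activation or potentiation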
#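 System – HEK293 FlpIn-TREx cells, stable M3R, doxycycline-inducible RGS4 · Reagent – ECmax carbachol challenge · Times – compound preincubation 20 min at room temperature before agonist · Technique – Fluo4 fluorescence kinetic imaging of calcium · Measure – B score of integrated Fluo4 ratio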
# MrgX1 antagonist = blocks BAM8-22 activation of human MrgX1 receptor. Q96LB2. MRGX1-HEK293 calcium flux, Fluo-4, BAM8-22 antagonism; stronger effect = lower value. B-score at 10 µM. actives 1.3% (n = 310,000);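 active = calcium-response B-score plate-corrected more than 3 library SD below zero, starting fluorescence within 5 deviations, no agonist response on first addition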;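 note: peak minus trough fluorescence over baseline after final BAM8-22 challenge near maximal dose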
# RGS4 block = inhibitors of human RGS4. AID 463165. HEK293 M3R/RGS4 inducible, Fluo-4 calcium flux; stronger effect = higher value; triggered by carbachol at its EC20. actives 0.45% (n = 310,000). B-score at 10 µM;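 active = B-score, a plate-corrected calcium signal, over three deviations above library mean, with baseline fluorescence within five deviations of library mean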;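 note: RGS4 expression induced by doxycycline in cells with stable M3 receptor; B-score is computed from the integrated fluorescence ratio over baseline after carbachol; higher B-score means a larger calcium signal and so more RGS4 inhibition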
# Target sequence (P49798 whole entry, looked up): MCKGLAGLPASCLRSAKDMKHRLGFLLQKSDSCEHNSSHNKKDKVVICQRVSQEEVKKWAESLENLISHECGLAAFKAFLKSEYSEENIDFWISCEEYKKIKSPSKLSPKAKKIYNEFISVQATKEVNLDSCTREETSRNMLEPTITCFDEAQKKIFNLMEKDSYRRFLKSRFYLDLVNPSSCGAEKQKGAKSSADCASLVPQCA
# RGS4 inh valid = RGS4 inhibitor validation; shares compounds with RGS4 block; actives 65% (n = 1,700); HEK293 M3R/RGS4, carbachol calcium Fluo-4 fluorescence; carbachol added at its EC20; 0 = buffer wells, 100 = carbachol control; calcium response, % at 10 µM;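 active = duplicate-averaged calcium response above the buffer-only control mean plus 5 SD of those controls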;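 note: integrated fluorescence ratio F max minus min over baseline F0; higher response in RGS4-induced cells means RGS4 inhibition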
# RGS4 uninduced = counter-screen for RGS4 inhibitors: effect in non-induced cells; HEK293 M3R non-induced, carbachol calcium Fluo-4; submaximal (EC20) carbachol stimulus; buffer wells 0%, carbachol control wells 100%; activity (percent), % at 10 µM; shares compounds with RGS4 block; AID 493000; actives 20% (n = 1,900); call rule not given here;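 note: RGS4 induction absent so cells express M3R without RGS4; higher means more calcium signal and flags a non-specific hit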
# RGS4 inh ctr2 = signal in non-induced cells without carbachol, RGS4 inhibitor counter-screen | shares compounds with RGS4 block | HEK293 M3R/RGS4 non-induced, Fluo-4 calcium, no carbachol; normalised: buffer wells 0%, carbachol wells 100% | calcium response (agonist-mode artifact), % at 10 µM | actives 22% (n = 1,900) | AID 493001;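 active = duplicate-averaged calcium rise in uninduced cells above buffer wells' mean plus 5 SD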
# * marks the source's active call; other numbers are inactive results; i = inactive; · = no result shown. Sampled rows, rich in hits. Any-hit rate of the full collection: about 3.5%.
SMILES,MrgX1 PAM,MrgX1 agonist,RGS4 act,MrgX1 antagonist,RGS4 block,RGS4 inh valid,RGS4 uninduced,RGS4 inh ctr2
COCCNC(=O)C1CCCN(S(=O)(=O)c2ccc3c(c2)CC(C)N3C(=O)C2CC2)C1 (stereo not given),i,i,i,i,i,·,·,·
Cc1ccc(C)c(C(=O)COC(=O)c2cc([N+](=O)[O-])ccc2NCCO)c1,i,i,i,i,i,·,·,·
Nc1nc(-c2ccccc2)cc(C(F)(F)F)n1,i,i,i,i,i,·,·,·
CC(C)CCNc1nc(N)c([N+](=O)[O-])c(NCCO)n1,i,i,i,i,i,·,·,·
CC(/C=N/n1c(-c2ccncc2)n[nH]c1=S)=C\c1ccco1,i,i,i,i,i,·,·,·
CN(Cc1ccccc1)CC1CCCN(CCc2ccccc2F)C1 (stereo not given),i,i,i,i,i,·,·,·
CCc1ccc2c(CN3CCC(C(=O)OC)CC3)cc(=O)oc2c1,i,i,i,i,7.23*,13.0%*,i,i
COc1ccc(NC(=O)/C(Cl)=C(/Cl)S(=O)Cc2ccccc2)cn1 (stereo not given),i,i,i,i,26.8*,45.5%*,i,i
CSc1nc(Cl)cc(N(CCO)CCO)n1,i,i,i,i,i,·,·,·
Cc1cc(S(=O)(=O)Nc2ccc3cn[nH]c3c2)c(C)cc1Cl,i,i,i,i,15.3*,30.5%*,i,i
Cc1csc(NC(=O)CSCC(=O)O)c1-c1nc2ccccc2s1,i,i,i,i,10.7*,34.5%*,50.5%*,i
CC(C)Sc1cc(N2CCCC2)nc(-c2ccc(F)cc2)n1,i,i,i,i,9.25*,25.5%*,i,i
Cc1cc(C)cc(NC2=NCC(=O)N2Cc2ccccc2)c1,i,i,i,i,5.35*,i,i,i
Nc1nc(Cl)nc2c1ncn2[C@@H]1O[C@H](CO)[C@@H](O)[C@H]1O,i,i,i,i,9.78*,47.0%*,78.5%*,i
S=c1[nH]nc(-c2ccncc2)n1/N=C/c1cn(-c2ccccc2)nc1-c1ccc(Cl)cc1,i,i,i,i,i,i,i,i
O=C1NC(c2ccc(-c3ccccc3[N+](=O)[O-])o2)C(C(=O)c2ccc(F)cc2)C(O)(C(F)(F)F)N1 (stereo not given),i,i,i,i,i,·,31.5%*,7.5%*
O=C(C1=C(O)C(=O)N(Cc2ccco2)C1c1cccc(Cl)c1)c1ccco1 (stereo not given),i,i,i,i,i,i,i,i
Cc1cccc(OCc2nnc(SCC(=O)N3CC(=O)Nc4ccccc43)o2)c1,i,i,i,i,i,·,·,·
O=C(CC1Nc2cccc3cccc(c23)NC1=O)Nc1ccccc1 (stereo not given),i,i,i,i,i,·,i,i
CCc1ccc(C(=O)NNC(=O)CN2C(=O)NC(CC)(c3ccccc3)C2=O)cc1 (stereo not given),i,i,i,i,i,·,·,·
COc1cccc(N2[C@@H](CC(C)=O)c3ccc(/C=C/C(C)=O)cc3S2(=O)=O)c1,i,i,i,i,8.2*,31.5%*,54.5%*,i
O=C(CCN1C(=O)/C(=C/c2ccccc2Cl)SC1=S)NCCc1ccc(O)cc1,i,i,i,i,i,·,·,·
Cc1ccccc1Nc1sc(C(=O)Nc2cccc(Cl)c2)c(N)c1C(N)=O,·,·,i,·,6.63*,5.0%*,i,i
O=C1Nc2ccccc2/C1=N\N=C\C1=C(N2CCOCC2)C(=C\c2ccccc2)/CC1,i,i,i,i,i,·,i,i
CC1COC(Cn2c3ccccc3c3ccccc32)O1 (stereo not given),i,i,i,i,i,·,·,·
SMILES,MrgX1 PAM,MrgX1 agonist,RGS4 act,MrgX1 antagonist,RGS4 block,RGS4 inh valid,RGS4 uninduced,RGS4 inh ctr2
O=C(Nc1ccccc1)Nc1ccccc1NS(=O)(=O)c1cccs1,i,i,i,i,i,·,·,·
CC(C)Cc1nnc(NC(=O)c2ccc3c(c2)NC(=O)C(C)S3)s1 (stereo not given),i,i,i,i,i,·,·,·
O=C1Nc2ccccc2/C1=C/c1ccccc1Cl,i,i,i,i,i,·,·,·
CC(/C=N/Nc1nc(C)cc(C)n1)=C\c1ccc(C(C)C)cc1,i,i,i,i,i,·,·,·
CC(C)N(CCCNC(=O)Cn1c(=O)c2cccn2c2ccccc21)Cc1ccccc1,i,i,i,i,i,i,i,i
CSc1ccc(/C=C/C(=O)c2c(O)cc(C)oc2=O)cc1,i,i,i,i,6.1*,24.5%*,i,7.5%*
COc1ccc(/C=C/C(=O)c2ccc([N+](=O)[O-])o2)cc1,i,i,i,i,10.6*,25.0%*,32.0%*,i
Cc1cccn2c(=O)c(C=NCCO)c(Nc3ccc(Cl)cc3)nc12,i,i,i,i,7.53*,11.5%*,i,i
CC(C(=O)Nc1sc2c(c1C(=O)NCc1ccco1)CCCC2)N1C(=O)c2ccccc2C1=O (stereo not given),i,i,i,i,i,·,·,·
COc1ccc(NC(=O)C(=O)NCc2ccncc2)c(OC)c1,i,i,i,i,i,i,i,i
NNC(=O)c1[nH]c2ccc([N+](=O)[O-])cc2c1-c1ccccc1,i,i,i,i,i,·,·,·
N#Cc1c(N2C(=O)Nc3ccccc3N2O)sc2c1CCCCCC2,i,i,i,i,5.24*,15.5%*,41.5%*,i
Cn1c(CO)cnc1SCc1ccc(Cl)cc1,i,i,i,i,i,·,·,·
Oc1nc(Nc2ccc(Cl)cc2Cl)sc1/C=C1\C=Nc2ccccc21,i,i,i,i,5.73*,10.5%*,i,20.0%*
